This is a sample that favours compounds with a hit; in the whole collection about 7.6% have one here.
Jurkat tox 60K: reduces viability or proliferation of Jurkat cells | Jurkat E6.1 viability, ATP luminescence, 48 h | inhibition, % at 4 µM | 1.2% of 56,000 active | AID 463;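 active = inhibition above the mean inhibition of all tested compounds plus 3 SD, cut at about 28% in these data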
D1 allo mod: allosterically modulates the human D1 dopamine receptor; P21728; HEK293 D1, CRE-luciferase, dopamine EC30 potentiation; actives deviate in either direction; B-score at 10 µM; 5.9% of 58,000 active; AID 641;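 active = luminescence count or its row- and column-corrected plate score outside the 99.7% band of the plate's sample wells, on either side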
M1 antagonist: M1 muscarinic receptor (rat) antagonism; P08482; CHO-M1 cells, Fluo-4 calcium, ACh EC80 antagonist mode; stronger effect = lower value; B-score at 10 µM; 3.4% of 64,000 active; AID 628;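 active = calcium fluorescence response, raw or row-and-column corrected B-score, differing from the plate sample mean either way at a set confidence level, mostly lower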
Target sequence (P08482 whole entry, looked up): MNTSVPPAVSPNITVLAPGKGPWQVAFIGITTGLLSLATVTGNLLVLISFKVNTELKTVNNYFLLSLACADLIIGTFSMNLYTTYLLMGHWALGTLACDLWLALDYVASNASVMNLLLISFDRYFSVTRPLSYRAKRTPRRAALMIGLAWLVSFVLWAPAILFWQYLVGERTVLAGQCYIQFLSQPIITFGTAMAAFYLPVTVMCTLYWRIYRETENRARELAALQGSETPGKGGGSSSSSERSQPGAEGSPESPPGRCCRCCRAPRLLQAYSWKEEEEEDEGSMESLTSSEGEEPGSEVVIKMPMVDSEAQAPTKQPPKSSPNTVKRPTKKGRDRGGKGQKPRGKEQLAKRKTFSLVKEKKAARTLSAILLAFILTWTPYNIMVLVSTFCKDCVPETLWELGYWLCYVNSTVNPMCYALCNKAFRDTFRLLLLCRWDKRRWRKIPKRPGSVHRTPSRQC
M1 ag: M1 muscarinic receptor agonism; CHO-M1 cells, Fluo-4 calcium fluorescence, agonist mode; stronger effect = higher value; AID 626; B-score at 10 µM; 3% of 64,000 active;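 active = fluorescence rise, raw or as B-score row- and column-corrected plate score, outside the 99.7% band of its plate's samples, either direction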
hDAT+cocaine: changed human dopamine transporter uptake under cocaine IC80. B-score at 10 µM. 1.3% of 110,000 active. LLC-PK1 hDAT cells, [14C]-dopamine uptake with cocaine IC80; actives deviate in either direction. Q01959;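 active = Z score or B-score, a plate-position-corrected score, falls beyond the plate's 99.7% confidence bounds, in either direction; inactive = both scores lie inside the 99.7% bounds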;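 also: scored against the spread of the other compound wells on the same plate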
HEK293 NFkB inh: inhibitors of the PMA/ionomycin-induced NF-kB reporter in HEK293 cells | HEK-293 NF-kB luciferase reporter, luminescence | inhibition, % at 3 µM | 0.21% of 62,000 active | AID 465;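 active = inhibition above the mean of all tested compounds plus 3 SD, cut at about 40% in these data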;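 also: 0% = stimulated DMSO wells and 100% = 10 µM reference inhibitor 5653914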
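Material: HEK-293 cells with stable firefly luciferase reporter driven by four HIV NF-kB elements / Also added: PMA plus ionomycin mix as NF-kB-activating stimulus / Compound dosing: 3 µM once, 0.30% DMSO / Times: 1 h pretreatment, 16 h stimulation, 37 °C / Signal: luminescence / Evaluation: per-plate % inhibition versus controls / Benchmarks: DMSO and 10 µM reference inhibitor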
The depositor's hits bear a star; nt = no result given.

SMILES	Jurkat tox 60K	D1 allo mod	M1 antagonist	M1 ag	hDAT+cocaine	HEK293 NFkB inh
O=S(=O)(CCSc1nc2ccccc2o1)c1nc2ccccc2s1	64*	-2.6	-0.9	-0.78	0.1	20
O=C(CSc1nnc(CNc2ccc(F)cc2)o1)N1CCCc2ccccc21	-2	0.0071	-0.18	-0.11	-0.011	7
Cc1nc2c(c(=O)n1CCC(C)C)c1nc3ccccc3nc1n2Cc1ccc2c(c1)OCO2	4	8.8*	0.14	-0.5	0.069	12
CC(=O)c1ccc(-c2nc3c4ccccc4ccn3c2C(C)=O)o1	1	1.5	-0.0095	-1	nt	89*
COc1ccc(C(=O)c2ccc(N(C)C)cc2)c(OC)c1	81*	nt	nt	nt	-0.19	32
COc1ccc(/C=N/NC(=O)Cc2csc(Nc3cccc(C(F)(F)F)c3)n2)c(OC)c1	nt	nt	nt	nt	2.7*	nt
CS(=O)c1nc(-c2ccc(Br)cc2)cc(-c2ccccc2)c1C#N (stereo not drawn)	100*	1.6	0.13	0.15	0.29	25
CCN1C(=O)c2cccc3c(S(=O)(=O)Nc4ccccc4)ccc1c23	nt	nt	nt	nt	-0.56	nt
COCCN=C1Sc2nc3ccc(C)cc3cc2CN1Cc1ccco1	nt	nt	nt	nt	3.2*	nt
CSCCOC(=O)c1[nH]c2c(c1C)C(=O)CC(c1ccco1)C2 (stereo not drawn)	85*	-1	-0.051	0.62	-0.36	29
O=C(NCC1CCCO1)c1onc(CSc2cccc(Cl)c2)c1C(=O)O (stereo not drawn)	nt	nt	nt	nt	-0.32	nt
CCCCCCCC(=O)NC(Nc1ccc(S(N)(=O)=O)cc1)C(Cl)(Cl)Cl (stereo not drawn)	nt	nt	nt	nt	-8.3*	nt
COC(=O)CCS(=O)(=O)c1nc(-c2ccccc2)cc(C(F)(F)F)n1	nt	nt	nt	nt	-0.94	nt
CCOC(=O)N1CCC(Nc2ccc3nnc(-c4ccccc4)n3n2)CC1	1	-3*	-1.6	0.93	2.2	3
CCCNC(=O)C(Cc1ccccc1)NS(=O)(=O)c1ccc2c(c1)CCC(=O)N2 (stereo not drawn)	5	1.1	0.5	1.4	-2.2*	8
COc1ccc(OC)c(S(=O)(=O)N2CCC(C(=O)N3CCN(Cc4ccccc4)CC3)CC2)c1	5	-5.1*	-0.12	-0.036	-0.55	17
O=C(NC1=NCCS1)C12CC3CC(C1)CC(C(=O)NC1=NCCS1)(C3)C2	0	-1.2	-0.7	0.73	-1.6	-3
Cc1ccccc1CSc1nccn1-c1ccccc1	nt	nt	nt	nt	0.83	nt
O=c1c2c3nc4ccccc4nc3n(CCN3CCOCC3)c2ncn1CCN1CCOCC1	2	nt	-0.0085	2.7*	nt	9
Cn1c(=O)c2c(SCC(=O)N3CCC(Cc4ccccc4)CC3)nc(C3CC3)nc2n(C)c1=O	-2	-5.7*	0.44	0.12	nt	21
Nc1nc(N)nc(-c2ccccc2O)n1	nt	nt	nt	nt	0.26	nt
CC(C)CCNC(=O)c1c(CSc2ccccc2)noc1C(=O)NCc1ccccc1	nt	nt	nt	nt	-0.12	nt
Cc1nn(-c2ccccc2)c2c1C(=O)N(c1ccccc1)C(=O)C(C)(C)C2	nt	nt	nt	nt	-0.077	nt
CCOc1ccc2nc3c(cc2c1)CN(CCOC)C(=NCCOC)S3	nt	nt	nt	nt	-0.58	nt
COc1cc(C2/C(=C(/O)c3ccc(F)cc3)C(=O)C(=O)N2CCCC(=O)O)ccc1O (stereo not drawn)	-3	-3.9*	-0.2	-0.33	0.0044	9
SMILES	Jurkat tox 60K	D1 allo mod	M1 antagonist	M1 ag	hDAT+cocaine	HEK293 NFkB inh
O=C(CCCCn1c(=O)c2ccccc2n(Cc2ccc(Cl)cc2)c1=O)NCc1ccco1	32	0.77	0.15	-0.091	-0.0058	11
Nc1cc(N)cc(-c2nc3ccccc3o2)c1	-3	-0.67	0.012	0.5	0.044	2
Cc1cccc(C2CC(c3ccc(Cl)cc3)Nc3nc(N)nn32)c1 (stereo not drawn)	-1	2	-0.079	-2.3	1.3	-4
CSCC[C@@H](C(=O)Nc1ccc2c(c1)OCCO2)N1Cc2ccccc2C1=O	1	1.2	-0.72	-1.5	0.1	-10
C1=C(c2ccc(-c3ccccc3)cc2)Nc2ncnn2C1c1ccco1 (stereo not drawn)	-3	-1.2	-1.6	44*	0.18	-6
CCOC(=O)C(NC(C)=O)(OCc1ccc(F)cc1)C(F)(F)F (stereo not drawn)	3	-5.7*	-1.1	0.18	0.63	2
CC(=O)c1c(C)[nH]c(C(=O)N2CCN(c3ccc(F)cc3)CC2)c1C	nt	nt	nt	nt	0.45	nt
CN(C)C=Nc1ncc2c3ccccc3n(CCN(C)C)c2c1C#N	-6	-0.59	-0.24	-0.59	2.9*	25
CC(=O)NC(C)C(c1cccs1)N1CCN(c2ccccc2)CC1 (stereo not drawn)	-3	-0.95*	-0.58	-0.91	-0.79	4
Cc1ccc(NC(=S)NCCN2CCOCC2)cc1C	nt	nt	nt	nt	-0.65	nt
CCOC(=O)/C(C#N)=C1/SC(CC)C(=O)N1c1ccc(Br)cc1 (stereo not drawn)	nt	nt	nt	nt	0.17	nt
CC(C)(C)c1ccc(-c2nnc3sc(-c4ccncc4)nn23)cc1	25	2.4	8.9*	-0.62	0.025	10
CCOC(=O)/C(C(=O)Nc1ccccc1Cl)=C1/NC(C)(C)Cc2ccccc21	nt	nt	nt	nt	2.8*	nt
CCN(CC)c1ccc(C2CC(=O)Nc3cc(OC)c(OC)cc32)cc1 (stereo not drawn)	nt	0.031	-1.4	0.21	2.4*	21
Cn1c(=O)cc(OCC(=O)NCCCN2CCN(c3cccc(Cl)c3)CC2)c2ccccc21	8	-5.3*	0.18	-1	-0.25	6
COc1ccc(NC(=O)c2ccc(-c3ccccc3C(F)(F)F)o2)cc1	nt	nt	nt	nt	0.15	nt
C/C=C/c1ccccc1OCc1ccc(C(=O)OC)o1	nt	nt	nt	nt	-0.77	nt
N#C/C(=C(/O)COC(=O)CCC1CCCCC1)c1nc2ccccc2[nH]1	-4	0.087	0.43	-2.3	0.048	0
COc1ccc(-c2nnc(SCC(=O)/C(C#N)=C(\C)N)o2)cc1	12	-3.2*	0.096	-0.097	-0.47	-37
O=C(O)CCn1[nH]c(=O)c2ccccc2c1=O	nt	nt	nt	nt	-0.11	nt
Cc1nc(-c2cccc(NC(=O)c3cccs3)c2)cs1	nt	nt	nt	nt	3.2*	nt
Cc1c(Br)c([N+](=O)[O-])nn1C(C)C(=O)NCc1cccs1 (stereo not drawn)	nt	nt	nt	nt	-9.4*	nt
Cc1cc(C(=O)Nc2nc3c(s2)CCCC3)no1	-4	-3.8*	0.78	-0.58	0.25	-27
CC(C)c1ccc2oc(-c3cc(N)ccc3O)nc2c1	6	-3.9*	0.22	-0.019	-0.33	8
CC(C)c1ccc(NC(=O)CN(Cc2ccccc2)S(C)(=O)=O)cc1	nt	nt	nt	nt	3*	nt

Compound activity as filed in PubChem BioAssay.
